Key:
DENV2 NS2B/NS3 protease = DENV2 NS2B/NS3 protease (Dengue virus type 2, UniProt P14340); assay: In vitro DENV2 NS2B/NS3 protease assay with fluorogenic peptide substrate; assay type: biochemical; conditions: for inhibition at 50 µM: read-out: inhibition at 50 µmol/L (preliminary screening)
Method in brief: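 Screened at 50 µmol/L; IC50 measured only when inhibition exceeded 10%. DENV2 NS2B-NS3 (0.57 µmol/L) and test compound in DMSO, in Tris–HCl pH 8.5, preincubated 10 min at 37 °C, 200 rpm. […] added, shaken 60 min more; fluorescence read, blank-subtracted. Triplicates, 3 independent experiments, mean±SD; IC50 read graphically from log concentration vs % inhibition.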

DEN2 serine protease = conditions: cited from earlier work

Sequence of DENV2 NS2B/NS3 protease (P14340 1476-2093 limits assumed): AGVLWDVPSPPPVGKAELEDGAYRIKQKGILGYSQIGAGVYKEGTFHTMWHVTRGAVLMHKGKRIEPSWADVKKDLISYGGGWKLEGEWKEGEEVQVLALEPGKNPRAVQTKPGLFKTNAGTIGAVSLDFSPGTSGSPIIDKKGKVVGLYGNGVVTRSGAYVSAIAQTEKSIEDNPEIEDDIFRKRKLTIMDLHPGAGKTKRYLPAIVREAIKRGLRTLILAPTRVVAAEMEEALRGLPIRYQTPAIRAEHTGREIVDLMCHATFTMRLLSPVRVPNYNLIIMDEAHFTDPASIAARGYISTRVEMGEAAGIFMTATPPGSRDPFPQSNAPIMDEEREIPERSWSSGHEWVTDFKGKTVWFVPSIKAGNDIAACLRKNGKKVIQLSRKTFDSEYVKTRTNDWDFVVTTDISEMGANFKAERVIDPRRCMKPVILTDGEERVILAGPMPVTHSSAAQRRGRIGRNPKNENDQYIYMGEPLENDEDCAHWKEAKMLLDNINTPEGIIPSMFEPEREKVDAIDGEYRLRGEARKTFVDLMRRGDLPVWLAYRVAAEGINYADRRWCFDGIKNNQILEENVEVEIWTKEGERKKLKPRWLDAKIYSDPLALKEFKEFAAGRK
Sequence of DENV2 NS2B/NS3 protease (P14340 1346-1475 partner limits assumed): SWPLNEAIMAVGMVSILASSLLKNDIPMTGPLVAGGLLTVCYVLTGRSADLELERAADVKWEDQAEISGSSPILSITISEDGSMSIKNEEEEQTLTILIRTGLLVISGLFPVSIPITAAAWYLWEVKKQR

IC50 (DENV2 NS2B/NS3 protease) [µM] | inhibition at 50 µM (DENV2 NS2B/NS3 protease) [%] | Structure (SMILES) | Ki (DEN2 serine protease) [µM]
16.2 ± 1.3 | > 10 | COc1ccc(C(=O)CN2CC(=Cc3ccc([N+](=O)[O-])cc3)C(=O)C(=Cc3ccc([N+](=O)[O-])cc3)C2)cc1 [Compound 4j, 1-(2-(4-Methoxyphenyl)-2-oxoethyl)-3,5-bis(4-nitrobenzylidene)piperidin-4-one] | 
15.2 ± 1.1 | > 10 | O=C1C(=Cc2ccc([N+](=O)[O-])cc2)CN(CC(=O)c2ccc(F)cc2)CC1=Cc1ccc([N+](=O)[O-])cc1 [Compound 4e, 1-(2-(4-Fluorophenyl)-2-oxoethyl)-3,5-bis(4-nitrobenzylidene)piperidin-4-one] | 
 |  | CC(C)=CC[C@@H]1C(C)=CC[C@@H](c2ccccc2)[C@@H]1C(=O)c1c(O)cc(O)cc1O [4-hydroxypanduratin A] | 21
57.3 ± 1.3 |  | COc1cc(O)c(C(=O)[C@@H]2[C@H](CC=C(C)C)C(C)=CC[C@H]2c2ccccc2)c(O)c1 [Panduratin A, panduratin A, reference compound] | 25

Reference: article PMC5518655 (Acta Pharmaceutica Sinica. B, 2017)
